This is an account of results in ChEMBL document CHEMBL3132796 (Medchemcomm, 2013).

Calls of active or inactive are those of the source. No cut-off for these calls is given here.

Assay [1] addresses T1, Sphingosine kinase 1 (Homo sapiens, UniProt Q9NYA1). Description: Activity at recombinant SK1 (unknown origin) using ATP at 250 uM relative to control.
Assay [2] deals with T2, Sphingosine kinase 2 (Homo sapiens) (UniProt Q9NRA0).
T2 sequence (whole entry): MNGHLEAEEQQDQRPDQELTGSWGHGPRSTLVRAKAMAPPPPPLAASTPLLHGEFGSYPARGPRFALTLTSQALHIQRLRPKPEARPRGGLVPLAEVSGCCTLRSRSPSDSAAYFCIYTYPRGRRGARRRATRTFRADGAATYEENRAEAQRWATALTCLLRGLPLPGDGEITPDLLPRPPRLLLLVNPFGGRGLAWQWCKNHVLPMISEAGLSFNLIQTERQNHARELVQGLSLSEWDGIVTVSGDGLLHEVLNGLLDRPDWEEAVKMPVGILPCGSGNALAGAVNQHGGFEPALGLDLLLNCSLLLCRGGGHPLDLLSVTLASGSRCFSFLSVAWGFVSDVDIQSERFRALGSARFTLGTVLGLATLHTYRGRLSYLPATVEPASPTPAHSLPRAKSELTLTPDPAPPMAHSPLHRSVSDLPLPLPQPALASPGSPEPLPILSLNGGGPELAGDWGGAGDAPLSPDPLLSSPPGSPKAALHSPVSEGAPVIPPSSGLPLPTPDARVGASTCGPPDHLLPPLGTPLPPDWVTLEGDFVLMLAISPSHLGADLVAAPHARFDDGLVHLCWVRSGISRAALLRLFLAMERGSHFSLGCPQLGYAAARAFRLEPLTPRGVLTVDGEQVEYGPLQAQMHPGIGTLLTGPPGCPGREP
Conditions: 1.5 uM.

Assay [3] deals with T2, Sphingosine kinase 2 (Homo sapiens). Conditions: 50 uM.
Assay [4] has as its system PAMSC. Put plainly: Inhibition of DNA synthesis in human PAMSC cells assessed as [3H]-thymidine incorporation into DNA at 300 nM after 24 hrs. Type of assay: functional, cell-based. In outline:
(§1)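 Pulmonary arterial smooth muscle cells were grown to 60% confluency and quiesced 24 h in basal medium with 0.1% eFCS. They were then treated with inhibitor in DMSO (vehicle 0.1% DMSO) for 48 h in complete medium, with [3H]-thymidine (0.25 µCi/mL) added for the final 24 h. Cells were washed with TCA, solubilised in SDS/NaOH and counted by scintillation. Each concentration was run in triplicate.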
(Dividing cells build labelled thymidine or BrdU into new DNA.)

Assay [5] deals with T3, Sphingosine kinase 2 (Homo sapiens, UniProt Q9NRA0).
T3 sequence (Q9NRA0 whole entry): T2 sequence (whole entry)
Put plainly: Inhibition of SK2 (unknown origin). In outline: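 Purified SK2 (37 ng) run 30 min at 30 °C with 10 µM sphingosine complexed to fatty-acid-free BSA (0.2 mg/mL final) and 250 µM [γ-32P]ATP in 10 mM MgCl2. Buffer: 20 mM Tris pH 7.4 with phosphatase/protease inhibitors and 400 mM KCl. Inhibitor added in DMSO; control 5% v/v DMSO. Sphingosine level matches the SK2 Km.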

Assay [6] concerns the target T2, Sphingosine kinase 2 (Homo sapiens). Description: Inhibition of purified SK2 (unknown origin) using sphingosine and [gamma-32P]ATP as substrate at 50 uM after 30 mins relative to control. In outline: (§2)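 Buffer: 20 mM Tris pH 7.4 with EDTA, phosphatase and protease inhibitors, 20% glycerol and 400 mM KCl. Inhibitors were added in DMSO; control was 5% v/v DMSO.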

Assay [7] addresses T1, Sphingosine kinase 1. Description: Inhibition of recombinant SK1 (unknown origin) using sphingosine and [gamma-32P]ATP as substrate after 30 mins.
Assay [8] concerns the target T3, Sphingosine kinase 2. Put plainly: Inhibition of purified SK2 (unknown origin) using sphingosine and [gamma-32P]ATP as substrate after 30 mins. The method in brief: as §2
Assay [9] is described as follows: Decrease of SK1 expression in human PAMSC cells at 10 uM after 24 hrs by Western blot analysis. Type of assay: functional, cell-based. In general terms: A western blot detects proteins with antibodies after separation by electrophoresis.
Assay [10] can be described thus: Decrease of SK1 expression in human PAMSC cells at 10 uM after 24 hrs by Western blot analysis in presence of proteasomal inhibitor MG132. Type of assay: functional, cell-based.
Assay [11] concerns PAMSC. Description: Inhibition of DNA synthesis in human PAMSC cells assessed as [3H]-thymidine incorporation into DNA at 100 nM to 1 uM after 24 hrs. Type of assay: functional, cell-based. The method in brief:
as §1

The target in assay [12] is T2, Sphingosine kinase 2 (Homo sapiens). Put plainly: Activity at purified SK2 (unknown origin) using ATP at 250 uM relative to control.
The test system of assay [13] is PAMSC. The settings on record: Homo sapiens, 10 to 100 nM.
The nature of assay [14]: Decrease of SK1 expression in human PAMSC cells at 100 nM after 24 hrs by Western blot analysis in presence of proteasomal inhibitor MG132. Type of assay: functional, cell-based.
A short description of assay [15]: Decrease of SK1 expression in human PAMSC cells at 100 nM after 24 hrs by Western blot analysis. Type of assay: functional, cell-based.

T1 sequence (Q9NYA1 whole entry): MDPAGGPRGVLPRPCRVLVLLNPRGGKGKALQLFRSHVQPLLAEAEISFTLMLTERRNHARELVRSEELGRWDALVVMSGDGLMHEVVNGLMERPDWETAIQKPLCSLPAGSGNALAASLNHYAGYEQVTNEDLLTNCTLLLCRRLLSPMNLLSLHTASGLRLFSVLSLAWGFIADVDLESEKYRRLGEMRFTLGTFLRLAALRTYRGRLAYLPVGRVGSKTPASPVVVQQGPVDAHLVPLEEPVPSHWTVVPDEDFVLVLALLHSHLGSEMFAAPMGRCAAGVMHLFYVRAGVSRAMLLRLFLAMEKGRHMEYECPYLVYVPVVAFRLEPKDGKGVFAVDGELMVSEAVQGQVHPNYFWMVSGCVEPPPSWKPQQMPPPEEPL

As to `CCCCCCCCCCCCCCC[C@@H](O)[C@H](C)[N+](C)(C)C`, the outcome on Sphingosine kinase 1 [1] was Active.

As for `CCCCCCCCCCCCc1ccc(C(=O)N2CCC[C@H]2C(=N)N)cc1`, the inhibition in assay [2] amounted to 73.4%. Moreover, the inhibition entry in [3] was “Active”. In addition, the inhibition entry in the assay with PAMSC [4] is “inactive”.

As for `O=C(NCc1ccncc1)C12CC3CC(C1)CC(c1ccc(Cl)cc1)(C3)C2` [ABC-294640], at Sphingosine kinase 2 [5], the affinity corresponds to a Ki of 10 µM.

In the case of `CCCCCCCCCCCCCC[C@H]1OC[C@H](NC(=S)Nc2c(F)c(F)c(F)c(F)c2F)[C@@H]1O`, the outcome on Sphingosine kinase 1 [1] was Active.

As to `CCCCCCCCCCCCC/C=C/[C@@H](O)[C@H](CO)NC(=S)Nc1ccc(F)cc1`, in [6], the inhibition is 79.2%.

In the case of `CCCCCCCCCCCCCCC[C@@H](O)[C@H](C)N`, the IC50 on Sphingosine kinase 1 [7] turned out to be 7.1 µM; against Sphingosine kinase 2 [8] it was 766 µM. Moreover, the outcome (in assay [9]; with PAMSC [11]) was Active. Further, the outcome in [10] was inactive.

As for `CCCCCCCCCCCCC/C=C/[C@@H](O)[C@H](CO)NC(=S)Nc1ccc(C(F)(F)F)cc1`, the inhibition entry in assay [6] was “Active”.

For the compound `CCCCCCCCCCCCC/C=C\[C@@H](O)[C@@H](N)CO`, the result (at Sphingosine kinase 1 [1]; in assay [12]) was Active.

In the case of `CCCCCCCCCCCCCCC[C@@H](O)[C@H](CO)NC(=S)Nc1cccc(F)c1`, the inhibition entry in [6] was “Active”. For the same compound, the result (at Sphingosine kinase 1 [1]; in assay [12]) was Active.

The compound `CCCCCCCCCCCCCC[C@@H](O)[C@@H](O)[C@H](CO)NC(=O)Nc1ccc(C(F)(F)F)cc1` gave an inhibition in [6] of 53.9%.

In assay [6], `CCCCCCCCCCCCCCC[C@@H](O)[C@H](CO)NC(=S)Nc1cccc(C(F)(F)F)c1` displayed an inhibition of 80%. In addition, the IC50 on Sphingosine kinase 1 [7] is 69 µM; on Sphingosine kinase 2 [8], 21.8 µM. For the same compound, the outcome in assay [9] was inactive. Also, in assay [12], the outcome was Active.

Regarding `CCCCCCCCCCCCCCOCC(O)[C@H](C)N(C)C` (single isomer, unassigned), the IC50 is 27.8 µM at Sphingosine kinase 1 [7] and 300 µM at Sphingosine kinase 2 [8].

For `Cc1cc(CS(=O)(=O)c2ccccc2)cc(OCc2ccc(CN3CCC[C@@H]3CO)cc2)c1`, the inhibition result in the assay on PAMSC [13] was “inactive”. The result in assay [14] was inactive. The outcome in assay [15] was Active.

`CCCCCCCCCCCCCC[C@@H](O)[C@@H](O)[C@H](CO)NC(=S)Nc1ccc(F)cc1` returned an inhibition in [6] of 64.5%.

One may read the inhibition as the percentage by which the read-out fell short of the control. By Ki is commonly meant the equilibrium dissociation constant of an inhibitor or competing ligand from its target. The low end stands for higher affinity, the high end for lower affinity. Broadly, the IC50 is the midpoint of a concentration-inhibition curve.
